# According to ChEMBL document CHEMBL4017509, “A Dual Modulator of Farnesoid X Receptor and Soluble Epoxide Hydrolase To Counter Nonalcoholic Steatohepatitis” (J Med Chem, 2017):
# Activity calls are given as the source filed them. The calls are words filed in the database; no cut-off is given here.
# Columns and labels:
# [1] = target: T1, Bile acid receptor (Homo sapiens) (UniProt Q96RI1); assay: Transactivation of FXR in human HepG2 cells assessed as BSEP mRNA expression at 1 uM after 8 to 16 hrs by SYBR green based qRT-PCR analysis relative to DMSO control; assay type: cell-based
# T1 sequence (whole entry): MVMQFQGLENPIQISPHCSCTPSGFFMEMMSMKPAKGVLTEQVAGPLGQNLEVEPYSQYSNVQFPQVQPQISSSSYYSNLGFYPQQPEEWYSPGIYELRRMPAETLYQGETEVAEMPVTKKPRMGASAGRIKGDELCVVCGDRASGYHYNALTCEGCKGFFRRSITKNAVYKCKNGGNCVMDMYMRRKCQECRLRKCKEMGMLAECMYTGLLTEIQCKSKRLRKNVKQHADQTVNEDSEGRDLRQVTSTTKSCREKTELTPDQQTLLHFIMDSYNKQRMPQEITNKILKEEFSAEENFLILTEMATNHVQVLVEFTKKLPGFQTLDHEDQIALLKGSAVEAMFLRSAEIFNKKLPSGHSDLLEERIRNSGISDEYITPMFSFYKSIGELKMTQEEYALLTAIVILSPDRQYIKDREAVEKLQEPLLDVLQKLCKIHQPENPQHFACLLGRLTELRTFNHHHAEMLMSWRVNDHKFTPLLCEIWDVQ
# Procedure, shortened: (§1)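 HepG2 cells incubated with test compound (0.1 and 1 μM) or 0.1% DMSO for 8 or 16 h, washed in cold PBS, RNA extracted; target mRNA by SYBR Green qRT-PCR, duplicate samples, ≥4 independent experiments; comparative ΔΔCt with GAPDH reference, vehicle set as 100%.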
# [2] = target: Retinoic acid receptor RXR-alpha (Homo sapiens) (UniProt P19793); assay: Transactivation of human GAL4-fused RXRalpha ligand binding domain expressed in […] cells at 10 uM after 12 to 14 hrs by dual-glo luciferase reporter gene assay; assay type: cell-based
# Procedure, shortened: (§2)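 HEK293T cells in DMEM/10% FCS, Opti-MEM before Lipofectamine LTX transfection with pFR-Luc reporter, pRL-SV40 and pFA-CMV GAL4–LBD plasmid. 5 h later compound in 0.1% DMSO, Opti-MEM, overnight (12−14 h). Dual luciferase; firefly/renilla ×1000 = RLU, fold over DMSO control; triplicates, ≥3 independent repeats.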
# [3] = target: Retinoic acid receptor alpha (Homo sapiens) (UniProt P10276); assay: Transactivation of human GAL4-fused RARalpha ligand binding domain expressed in […] cells at 10 uM after 12 to 14 hrs by dual-glo luciferase reporter gene assay; assay type: cell-based; procedure, shortened: as §2
# [4] = target: Retinoic acid receptor gamma (Homo sapiens) (UniProt P13631); assay: Transactivation of human GAL4-fused RARgamma ligand binding domain expressed in […] cells at 10 uM after 12 to 14 hrs by dual-glo luciferase reporter gene assay; assay type: cell-based; procedure, shortened: as §2
# [5] = target: Nuclear receptor subfamily 1 group I member 3 (Homo sapiens, UniProt Q14994); assay: Transactivation of human GAL4-fused CAR ligand binding domain expressed in […] cells at 10 uM after 12 to 14 hrs by dual-Glo luciferase reporter gene assay; assay type: cell-based; procedure, shortened: as §2
# [6] = Metabolic stability in Sprague-Dawley rat liver microsomes assessed as compound remaining at 10 uM after 60 mins by HPLC analysis; assay type: ADME, microsome; conditions: read-out: Stability
# [7] = target: T1, Bile acid receptor (Homo sapiens); assay: Transactivation of FXR in human HepG2 cells assessed as SHP mRNA expression at 1 uM after 8 to 16 hrs by SYBR green based qRT-PCR analysis relative to DMSO control; assay type: cell-based; procedure, shortened: as §1
# Bile acid receptor = target: T2, Bile acid receptor (Homo sapiens, UniProt Q96RI1); assay: Transactivation of FXR in human HepG2 cells assessed as CYP7A1 mRNA expression at 0.1 uM after 8 to 16 hrs by SYBR green based qRT-PCR analysis relative to DMSO control; assay type: ADME, cell-based
# T2 sequence (Q96RI1 whole entry): T1 sequence (whole entry)
# Procedure, shortened: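 HepG2 cells incubated with compound (0.1 or 1 μM) or 0.1% DMSO for 8 or 16 h, washed with cold PBS, RNA extracted. Quantified by SYBR Green real-time PCR, duplicate samples, at least four independent experiments. ΔΔCt method with GAPDH as reference gene. Expressed as % of vehicle (set to 100%), mean ± SEM.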
# Mus musculus = assay: In vivo activation of FXR in C57BL/6JRj mouse liver assessed as CYP7A1 mRNA expression at 10 mg/kg, po measured up to 480 mins post dose by qRT-PCR analysis relative to control; assay type: ADME, organism-based; conditions: 8 h
# Procedure, shortened: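 Male C57BL/6JRj mice (23−26 g), single oral 10 mg/kg in water with 1% HPMC/Tween 80 (99:1); vehicle group n = 3, treated n = 6. Livers taken 8 h postdose, snap-frozen; cells pressed through 40 μm strainer, total RNA extracted, qRT-PCR with ΔΔCt, % of vehicle.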
# [8] = target: G-protein coupled bile acid receptor 1 (Homo sapiens) (UniProt Q8TDU6); assay: Agonist activity at TGR5 (unknown origin) at 10 uM
# [9] = target: G-protein coupled bile acid receptor 1 (Homo sapiens) (UniProt Q8TDU6); assay: Antagonist activity at TGR5 (unknown origin) at 10 uM
# MDM = assay: Effect on IL-10 levels in LPS-stimulated primary human MDM at 0.01 uM after 16 hrs by cytometric bead array method; assay type: functional, cell-based
# Procedure, shortened: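 Blood monocytes isolated by dextran sedimentation and Nycoprep gradient, adherence-selected 1 h, differentiated with GM-CSF 10 ng/mL for 7 days plus IFNγ 10 ng/mL for last 48 h. Stimulated with LPS 100 ng/mL plus compound for 16 h; supernatant IL-10 and IL-12p70 measured by cytometric bead array flow cytometry.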
# Liver = assay: Drug metabolism in Sprague-Dawley rat liver microsomes assessed as 4-tert-butyl-N-(2-chloro-4-(methylsulfonamido)benzyl)-2-hydroxybenzamide formation at 10 uM preincubated with NADPH regenerating system for 5 mins followed by addition of liver microsomes by LC-MS/MS method; assay type: ADME, microsome
# [10] = target: T3, Bifunctional epoxide hydrolase 2 (Homo sapiens) (UniProt P34913); conditions: 0.01 uM
# T3 sequence (whole entry): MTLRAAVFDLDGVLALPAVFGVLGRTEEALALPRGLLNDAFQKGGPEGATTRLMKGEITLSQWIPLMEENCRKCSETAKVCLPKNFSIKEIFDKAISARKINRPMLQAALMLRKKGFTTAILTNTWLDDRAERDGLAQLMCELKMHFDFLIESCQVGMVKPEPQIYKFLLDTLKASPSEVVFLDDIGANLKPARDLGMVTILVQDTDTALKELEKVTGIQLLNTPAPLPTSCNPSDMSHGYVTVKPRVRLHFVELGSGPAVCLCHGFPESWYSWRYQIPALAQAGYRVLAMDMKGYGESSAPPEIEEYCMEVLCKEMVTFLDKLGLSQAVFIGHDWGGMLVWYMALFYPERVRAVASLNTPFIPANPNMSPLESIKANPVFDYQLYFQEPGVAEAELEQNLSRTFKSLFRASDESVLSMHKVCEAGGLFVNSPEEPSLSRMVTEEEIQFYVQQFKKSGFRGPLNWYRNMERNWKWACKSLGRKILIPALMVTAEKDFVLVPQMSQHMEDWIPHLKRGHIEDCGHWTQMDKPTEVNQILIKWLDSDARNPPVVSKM
# Chain of G-protein coupled bile acid receptor 1 (Homo sapiens) (Q8TDU6 whole entry): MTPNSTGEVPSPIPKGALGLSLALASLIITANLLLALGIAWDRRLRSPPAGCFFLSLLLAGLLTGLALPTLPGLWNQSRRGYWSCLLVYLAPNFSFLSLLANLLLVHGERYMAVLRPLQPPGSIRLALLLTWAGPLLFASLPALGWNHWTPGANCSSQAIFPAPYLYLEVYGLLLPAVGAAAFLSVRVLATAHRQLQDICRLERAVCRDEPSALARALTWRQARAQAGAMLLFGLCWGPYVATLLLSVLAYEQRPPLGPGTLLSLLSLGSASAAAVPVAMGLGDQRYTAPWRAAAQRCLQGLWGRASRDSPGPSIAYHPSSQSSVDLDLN
# Chain of Retinoic acid receptor alpha (Homo sapiens) (P10276 whole entry, the tested form may be a part): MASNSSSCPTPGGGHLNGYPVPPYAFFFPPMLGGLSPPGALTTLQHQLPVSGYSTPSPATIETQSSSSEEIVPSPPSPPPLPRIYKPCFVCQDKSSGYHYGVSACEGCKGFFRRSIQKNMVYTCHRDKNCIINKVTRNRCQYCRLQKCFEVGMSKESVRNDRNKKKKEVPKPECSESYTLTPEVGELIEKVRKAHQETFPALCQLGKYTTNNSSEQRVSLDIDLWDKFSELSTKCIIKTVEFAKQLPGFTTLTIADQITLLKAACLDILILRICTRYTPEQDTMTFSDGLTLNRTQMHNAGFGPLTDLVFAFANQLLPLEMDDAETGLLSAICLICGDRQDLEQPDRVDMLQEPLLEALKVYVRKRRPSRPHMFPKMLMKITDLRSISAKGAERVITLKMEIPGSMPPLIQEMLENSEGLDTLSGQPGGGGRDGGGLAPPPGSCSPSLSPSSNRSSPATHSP
# Chain of Retinoic acid receptor RXR-alpha (Homo sapiens) (P19793 whole entry, the tested form may be a part): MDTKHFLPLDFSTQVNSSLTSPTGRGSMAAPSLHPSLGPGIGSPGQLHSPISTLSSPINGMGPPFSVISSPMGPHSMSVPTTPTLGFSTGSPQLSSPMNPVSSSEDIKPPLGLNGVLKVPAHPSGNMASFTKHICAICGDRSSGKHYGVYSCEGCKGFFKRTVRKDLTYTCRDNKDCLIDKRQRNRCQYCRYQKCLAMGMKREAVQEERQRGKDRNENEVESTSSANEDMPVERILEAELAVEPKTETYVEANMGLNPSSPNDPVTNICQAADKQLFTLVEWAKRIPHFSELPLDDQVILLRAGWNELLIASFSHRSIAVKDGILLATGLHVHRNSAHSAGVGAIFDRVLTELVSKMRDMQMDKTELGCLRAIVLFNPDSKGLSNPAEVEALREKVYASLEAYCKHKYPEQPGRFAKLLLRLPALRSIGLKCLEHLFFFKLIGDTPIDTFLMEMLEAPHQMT
# Chain of Retinoic acid receptor gamma (Homo sapiens) (P13631 whole entry, the tested form may be a part): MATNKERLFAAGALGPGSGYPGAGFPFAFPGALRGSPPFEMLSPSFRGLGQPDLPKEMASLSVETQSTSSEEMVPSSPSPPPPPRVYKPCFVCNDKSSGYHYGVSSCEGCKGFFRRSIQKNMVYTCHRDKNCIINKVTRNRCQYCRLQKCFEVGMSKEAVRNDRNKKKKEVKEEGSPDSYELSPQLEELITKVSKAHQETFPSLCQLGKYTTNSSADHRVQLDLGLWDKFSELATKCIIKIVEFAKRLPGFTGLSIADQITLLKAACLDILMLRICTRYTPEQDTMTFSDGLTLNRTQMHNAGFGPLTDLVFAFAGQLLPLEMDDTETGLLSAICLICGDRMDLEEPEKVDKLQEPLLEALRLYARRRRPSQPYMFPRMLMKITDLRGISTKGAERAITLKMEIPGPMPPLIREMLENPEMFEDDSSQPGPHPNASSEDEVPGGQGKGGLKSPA
# Chain of Nuclear receptor subfamily 1 group I member 3 (Q14994 whole entry, the tested form may be a part): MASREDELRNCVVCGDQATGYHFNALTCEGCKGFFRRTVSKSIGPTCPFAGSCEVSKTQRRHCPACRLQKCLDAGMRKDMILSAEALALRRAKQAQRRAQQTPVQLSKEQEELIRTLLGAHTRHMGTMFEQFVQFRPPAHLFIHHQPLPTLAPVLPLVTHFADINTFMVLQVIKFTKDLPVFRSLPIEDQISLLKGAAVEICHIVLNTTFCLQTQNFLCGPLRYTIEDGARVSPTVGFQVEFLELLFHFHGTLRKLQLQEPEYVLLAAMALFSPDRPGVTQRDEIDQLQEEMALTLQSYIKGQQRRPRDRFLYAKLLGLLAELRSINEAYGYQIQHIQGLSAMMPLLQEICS
smiles,measurement,setting,value
CC(C)(C)c1ccc(C(=O)NCc2ccc(NS(C)(=O)=O)cc2Cl)cc1,Activity,[1],222%
same,Activity,[2],inactive
same,Activity,[3],inactive
same,Activity,[4],inactive
same,Activity,[5],Not Active
same,"remaining at 1 h, 10 µM",[6],> 50%
same,Activity,[7],317%
same,Activity,Bile acid receptor,50%
same,Activity,Mus musculus,70%
same,Activity,[8],inactive
same,inhibition,[9],inactive
same,Activity,MDM,inactive
same,Drug metabolism,Liver,Metabolite_Notdetected
same,inhibition,[10],inactive
